The target of series [1] is T1, Amine oxidase [flavin-containing] B (Homo sapiens, UniProt P27338).
T1 sequence (P27338 whole entry): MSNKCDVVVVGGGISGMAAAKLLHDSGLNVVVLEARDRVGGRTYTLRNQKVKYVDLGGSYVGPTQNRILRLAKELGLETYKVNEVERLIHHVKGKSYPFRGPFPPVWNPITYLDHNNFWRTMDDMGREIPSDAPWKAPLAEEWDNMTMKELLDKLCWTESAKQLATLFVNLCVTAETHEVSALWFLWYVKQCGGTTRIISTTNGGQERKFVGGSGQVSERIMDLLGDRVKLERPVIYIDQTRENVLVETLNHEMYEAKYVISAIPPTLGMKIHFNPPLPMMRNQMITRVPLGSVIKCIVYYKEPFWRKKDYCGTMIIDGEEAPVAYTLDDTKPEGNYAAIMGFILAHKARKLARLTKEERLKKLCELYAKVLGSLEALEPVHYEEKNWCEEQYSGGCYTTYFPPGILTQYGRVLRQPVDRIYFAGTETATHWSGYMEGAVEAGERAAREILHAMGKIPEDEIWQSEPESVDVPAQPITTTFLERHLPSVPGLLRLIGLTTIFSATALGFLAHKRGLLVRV
The series can be described thus: Irreversible inhibition of recombinant human MAO-B at 30 nM using p-tyramine as substrate preincubated for 15 to 60 mins followed by substrate addition and subsequent two-fold enzyme dilution measured after 15 mins by amplex red reagent based fluorescence assay. Conditions: 0.25 h, 0.03 µM; call rule not given here.

Series [2] deals with Mus musculus. The series can be described thus: Acute toxicity in Kunming mouse assessed as effect on serum AST level at 2.4 mmol/kg, po administered as single dose via gavage measured continuously for first 4 hrs, intermittently for next 24 hrs and occasionally thereafter for 14 days. Type of series: organism-based. The following applies: in vivo. In short, it runs like this: (§1)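 Male KM mice (18–20 g), fasted overnight, given one oral 2.4 mmol/kg dose suspended in 0.5% CMC-Na. On day 14, orbital blood was collected before decapitation and serum AST and ALT activities measured against a control group. Mean ± SD of three independent experiments.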

The test system of series [3] is Mus musculus. The series can be described thus: Acute toxicity in Kunming mouse assessed as abnormal change in food consumption at 2.4 mmol/kg, po administered as single dose via gavage measured continuously for first 4 hrs, intermittently for next 24 hrs and occasionally thereafter for 14 days. Type of series: organism-based. The following applies: in vivo. In short, it runs like this:
(§2)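 Male KM mice (22 days old, 18–20 g), 15 in total, randomly split into 3 groups of 5. Kept on a 12 h light/dark cycle at 20-22 °C and 60-70% humidity, fasted overnight with free water. Single oral dose of 2.4 mmol/kg suspended in 0.5% CMC-Na. Mortality, behaviour, water and food intake, and body weight followed over 14 days.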

Series [4] concerns Mus musculus. The series can be described thus: Hepatotoxicity in Kunming mouse at 2.4 mmol/kg, po administered as single dose via gavage measured continuously for first 4 hrs, intermittently for next 24 hrs and occasionally thereafter for 14 days by […]. The following applies: in vivo. Type of series: toxicity, organism-based. In short, it runs like this: (§3)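 Male KM mice (18–20 g) received a single oral 2.4 mmol/kg dose in 0.5% CMC-Na suspension after an overnight fast. All animals were sacrificed on day 14 after dosing, and heart, liver and kidneys were examined macroscopically for damage.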

The subject of series [5] is Mus musculus. The series can be described thus: Nephrotoxicity in Kunming mouse at 2.4 mmol/kg, po administered as single dose via gavage measured continuously for first 4 hrs, intermittently for next 24 hrs and occasionally thereafter for 14 days […]. The series is classed as toxicity, organism-based. The following applies: in vivo. Summed up: as §3
A short description of series [6]: Permeability of the compound in PBS/EtOH at […] after 16 hrs by PAMPA. The series is classed as ADME. Conditions: read-out: Peff. (In general: PAMPA measures passive passage across an artificial lipid membrane.)
Series [7] relates to Mus musculus. Put plainly: Cardiotoxicity in Kunming mouse at 2.4 mmol/kg, po administered as single dose via gavage measured continuously for first 4 hrs, intermittently for next 24 hrs and occasionally thereafter for 14 days by […]. The series is classed as toxicity, organism-based. The following applies: in vivo. In short, it runs like this:
as §3

For series [8], the system named is Mus musculus. The series can be described thus: Acute toxicity in Kunming mouse assessed as mortality at 2.4 mmol/kg, po administered as single dose via gavage measured continuously for first 4 hrs, intermittently for next 24 hrs and occasionally thereafter for 14 days. The series is classed as organism-based. The following applies: in vivo. In short, it runs like this: as §2

In series [9] the test system is Mus musculus. Put plainly: Acute toxicity in Kunming mouse assessed as effect on serum ALT level at 2.4 mmol/kg, po administered as single dose via gavage measured continuously for first 4 hrs, intermittently for next 24 hrs and occasionally thereafter for 14 days. Type of series: organism-based. Conditions: in vivo. Summed up: as §1
In series [10] the target is Amyloid-beta precursor protein (Homo sapiens) (UniProt P05067). The series can be described thus: Inhibition of self-induced Amyloid beta (1 to 42) (unknown origin) aggregation at 25 uM after 48 hrs by thioflavin T-based fluorometric assay relative to control. In short, it runs like this:
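Aβ1-42 stock (2000 μM in 1% ammonium hydroxide) diluted in 50 mM phosphate pH 7.4. Peptide (final 25 μM) incubated with or without compound (25 μM) at 37 °C for 48 h. Then diluted in 50 mM glycine-NaOH pH 8.0 containing 5 μM thioflavin T, read after 5 min (ex 446/em 490 nm). Inhibition = (1 − IFi/IFc) × 100 after blank subtraction. Mean ± SD of three independent experiments.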

For series [11], the system named is Mus musculus. Put plainly: Acute toxicity in Kunming mouse assessed as abnormal change in water consumption at 2.4 mmol/kg, po administered as single dose via gavage measured continuously for first 4 hrs, intermittently for next 24 hrs and occasionally thereafter for 14 days. The series is classed as organism-based. Conditions: in vivo. In short, it runs like this:
as §2

The species named for series [12] is Homo sapiens. The series can be described thus: Selectivity index, ratio of IC50 for recombinant human MAO-A to IC50 for recombinant human MAO-B. Summed up:
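Commercial human MAO-A (1.1 μg protein) and MAO-B (7.5 μg protein) adjusted to equal velocity (165 pmol p-tyramine/min). Compounds from 10 mM DMSO stock diluted in 0.05 M potassium phosphate, pH 7.4. Preincubated with enzyme 15 min at 37 °C in the dark; 200 μM Amplex Red, 2 U/mL HRP, 2 mM p-tyramine added for 20 min at 37 °C.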

Series [13] addresses T1, Amine oxidase [flavin-containing] B. The series can be described thus: Inhibition of recombinant human MAO-B using p-tyramine as substrate preincubated for 15 mins followed by substrate addition measured after 20 mins by amplex red reagent based fluorescence assay.
In series [14] the test system is Mus musculus. Put plainly: Acute toxicity in Kunming mouse assessed as abnormal change in body weight at 2.4 mmol/kg, po administered as single dose via gavage measured continuously for first 4 hrs, intermittently for next 24 hrs and occasionally thereafter for 14 days. Type of series: organism-based. The following applies: in vivo. In short, it runs like this: as §2

In series [15] the target is T2, Amine oxidase [flavin-containing] A (Homo sapiens, UniProt P21397).
T2 sequence (P21397 whole entry): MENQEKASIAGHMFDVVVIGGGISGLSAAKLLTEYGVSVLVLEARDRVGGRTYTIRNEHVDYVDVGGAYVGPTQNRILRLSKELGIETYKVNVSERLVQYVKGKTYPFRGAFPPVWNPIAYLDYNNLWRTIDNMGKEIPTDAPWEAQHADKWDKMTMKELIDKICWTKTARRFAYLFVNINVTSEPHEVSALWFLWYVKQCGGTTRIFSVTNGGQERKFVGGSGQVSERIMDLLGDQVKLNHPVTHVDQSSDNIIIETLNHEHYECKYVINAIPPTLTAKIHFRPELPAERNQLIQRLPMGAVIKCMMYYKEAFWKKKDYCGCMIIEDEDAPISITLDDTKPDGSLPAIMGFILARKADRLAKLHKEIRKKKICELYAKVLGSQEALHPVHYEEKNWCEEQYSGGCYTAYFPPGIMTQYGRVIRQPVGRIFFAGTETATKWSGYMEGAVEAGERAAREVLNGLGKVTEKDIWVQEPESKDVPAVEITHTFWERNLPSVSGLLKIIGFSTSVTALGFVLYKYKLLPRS
Put plainly: Inhibition of recombinant human MAO-A using p-tyramine as substrate preincubated for 15 mins followed by substrate addition measured after 20 mins by amplex red reagent based fluorescence assay.

The subject of series [16] is PC-12. The series can be described thus: Cytotoxicity against rat PC12 cells assessed as reduction in cell viability up to 100 uM after 24 hrs by MTT assay. Type of series: cell-based. Conditions: pc-12, 24 h. Summed up:
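PC12 cells grown at 37 °C, 5% CO2 in DMEM with 10% bovine calf serum and penicillin/streptomycin; seeded 10,000 cells/well, switched to serum-free medium, then exposed to compound (0–100 μM) for 24 h. MTT added for 4 h at 37 °C, formazan dissolved in DMSO, absorbance read at 570 nm (reference 630 nm). Mean ± SD of three independent experiments.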

Chain of Amyloid-beta precursor protein (Homo sapiens) (P05067 whole entry): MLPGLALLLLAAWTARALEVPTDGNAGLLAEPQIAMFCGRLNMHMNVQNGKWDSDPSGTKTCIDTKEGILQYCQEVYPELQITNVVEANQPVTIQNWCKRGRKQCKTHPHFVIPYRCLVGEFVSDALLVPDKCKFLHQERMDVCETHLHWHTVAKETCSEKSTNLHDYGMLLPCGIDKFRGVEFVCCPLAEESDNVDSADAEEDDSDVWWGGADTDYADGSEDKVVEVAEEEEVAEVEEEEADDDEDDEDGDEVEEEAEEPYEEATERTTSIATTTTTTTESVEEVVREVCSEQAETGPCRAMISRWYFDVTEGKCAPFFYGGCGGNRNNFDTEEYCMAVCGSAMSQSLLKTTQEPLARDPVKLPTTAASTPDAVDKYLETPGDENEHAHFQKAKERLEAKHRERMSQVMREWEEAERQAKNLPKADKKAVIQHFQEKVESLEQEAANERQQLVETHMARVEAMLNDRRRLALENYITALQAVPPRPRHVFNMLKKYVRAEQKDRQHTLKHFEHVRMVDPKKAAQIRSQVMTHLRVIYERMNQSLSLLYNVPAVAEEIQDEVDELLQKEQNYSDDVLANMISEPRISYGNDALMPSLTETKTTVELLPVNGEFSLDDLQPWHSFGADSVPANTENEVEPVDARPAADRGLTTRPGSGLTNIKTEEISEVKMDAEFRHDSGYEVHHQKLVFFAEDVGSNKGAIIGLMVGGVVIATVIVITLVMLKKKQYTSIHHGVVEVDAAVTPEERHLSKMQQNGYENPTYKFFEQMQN

A word on the inhibition: it is the share of the control response that was lost under treatment. A high value points to strong suppression. For orientation: IC50 means the concentration needed to halve the response being measured. In the case of `C#CCN(C)CCCCOc1ccc2ccc(=O)oc2c1`, in series [1], the “inhibition (INH)” value is given as “Active”. Also, the Activity entry in series [2], in series [3], in [4], in [5], in series [7] and in [8] was “Non-Toxic” each time. In addition, the Activity result in [9], in series [11], in series [14] and in series [16] was “Non-Toxic” in each case. For the same compound, in [6], the Papp at 16 h came to 8.92 ×10⁻⁶ cm/s. The inhibition in series [10] came to 54%. Further, in series [12], the Ratio IC50 was 121. Besides, the IC50 in series [13] stood at 27 nM; in series [15], 3280 nM.

(Values after ChEMBL document CHEMBL4190276, “Design, synthesis and evaluation of coumarin-pargyline hybrids as novel dual inhibitors of monoamine oxidases and amyloid-β aggregation for the treatment of Alzheimer's disease” (Eur J Med Chem, 2017).)
